From PubChem
Ecoli WT expand = growth inhibitors of wild-type E. coli, primary screen, strain BW25113, expanded library, OD600; OD600 absorbance; growth inhibition, % at 100 µM; 98,000 compounds, 0.15% hits; AID 710, 2007;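 active = growth inhibition above about 50% at one test dose, limit read from the data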;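 note: growth measured after 20 h incubation at 37 °C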
PostGolgi yeast = phenotypic screen on post-Golgi transport, primary screen. post-Golgi transport phenotypic cell assay. inhibition, % at 10 µM. 98,000 compounds, 0.9% hits;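 note: yeast cells grown in 1536-well plates; yeast grown about 18 h at 30C before absorbance read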
PostGolgi ctrl = growth inhibition of yeast control strain, primary screen, counter-screen for post-Golgi transport modulator project; efflux-deficient yeast background strain, growth absorbance A615, 16 h; inhibition, % at 10 µM; 98,000 compounds, 5% hits; AID 738, 2007
tolC growth inh = growth inhibitors of E. coli tolC mutant, primary screen, strain BW25113 ΔtolC::kan, 384-well | OD615 | growth inhibition, % at 10 µM (by protocol) | 65,000 compounds, 2.2% hits | AID 573, 2007;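 active = growth inhibition at or above a cutoff equal to the mean over every tested compound plus 3 SD, cut at about 60% in these data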;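 note: growth measured after 20 h incubation at 37 °C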
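Doses: one dose of 10 µM final / Material: E. coli BW25113 ΔtolC::kan, tolC deletion mutant strain / Buffer or medium: LB with kanamycin 50 µg/mL / Evaluation: percent growth inhibition / Detection: optical density read at 615 nm / Incubation: 37 °C, 20 h exposure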
Cav32 inh = Cav3.2 calcium influx blockers – cell-based, Fluo-4 calcium fluorescence, FDSS, MLSMR library, primary screen. AID 449739, 2010. 100,000 compounds, 4% hits. B-score at 10 µM. Voltage-dependent T-type calcium channel subunit alpha-1H (Homo sapiens), O95180. Cav3.2-expressing cells; active compounds read low;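 active = single-dose well whose peak fluorescence ratio is a statistical outlier from its plate by either plate-standardised score or position-corrected B-score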
Pyk2 oligo antag = antagonists of Pyk2 self-association, primary screen, Q293 cells, FERM NanoBiT luminescence, HTS | Protein-tyrosine kinase 2-beta (Homo sapiens), Q14289 | active compounds read low | z-score (the deposit names both 25 µM and 10 µM) | 99,000 compounds, 0.83% hits;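 active = Z-score of -3 or lower, scaled per plate to the spread of control and sample wells; inactive = z-score above -3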;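 note: negative z-score means lost luminescence so less FERM oligomerization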
Target sequence (Q14289 whole entry, looked up): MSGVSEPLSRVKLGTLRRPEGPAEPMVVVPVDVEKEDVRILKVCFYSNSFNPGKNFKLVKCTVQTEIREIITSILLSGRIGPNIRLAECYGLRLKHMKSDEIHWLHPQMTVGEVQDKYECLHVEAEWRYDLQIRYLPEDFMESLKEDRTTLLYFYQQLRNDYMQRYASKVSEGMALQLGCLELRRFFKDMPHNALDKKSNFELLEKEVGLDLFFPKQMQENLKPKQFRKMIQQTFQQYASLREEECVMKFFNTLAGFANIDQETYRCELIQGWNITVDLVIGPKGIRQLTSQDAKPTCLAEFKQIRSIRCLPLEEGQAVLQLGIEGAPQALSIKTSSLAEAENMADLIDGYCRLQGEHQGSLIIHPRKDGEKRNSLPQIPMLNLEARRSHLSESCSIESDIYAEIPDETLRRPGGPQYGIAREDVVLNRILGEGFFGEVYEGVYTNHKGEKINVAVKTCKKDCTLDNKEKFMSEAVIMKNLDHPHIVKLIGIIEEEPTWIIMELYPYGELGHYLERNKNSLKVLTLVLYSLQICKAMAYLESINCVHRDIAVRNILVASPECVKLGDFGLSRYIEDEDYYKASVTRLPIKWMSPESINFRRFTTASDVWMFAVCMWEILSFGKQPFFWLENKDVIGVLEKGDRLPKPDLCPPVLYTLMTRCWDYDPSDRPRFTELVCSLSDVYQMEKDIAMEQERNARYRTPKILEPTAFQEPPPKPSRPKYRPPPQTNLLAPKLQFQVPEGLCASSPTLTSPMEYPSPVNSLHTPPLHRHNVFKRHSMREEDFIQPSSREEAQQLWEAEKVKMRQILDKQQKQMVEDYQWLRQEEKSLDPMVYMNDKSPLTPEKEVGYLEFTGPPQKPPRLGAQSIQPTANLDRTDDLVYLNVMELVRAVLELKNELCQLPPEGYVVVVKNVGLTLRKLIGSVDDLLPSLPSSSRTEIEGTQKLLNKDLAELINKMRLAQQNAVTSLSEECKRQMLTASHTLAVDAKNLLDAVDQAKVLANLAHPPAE
The depositor's hits bear a star; x = no result given. Only some compounds are listed: those with a hit (about 8.7% of all), similar ones and a draw of the others. Cut-off read from the data, not from the text of the source, unless noted: active = inhibition above about 30%; inactive = the rest.

SMILES	Ecoli WT expand	PostGolgi yeast	PostGolgi ctrl	tolC growth inh	Cav32 inh	Pyk2 oligo antag
COc1ccccc1NC(=O)CSc1nc(O)cc(=O)n1-c1ccccc1OC	-11	-3	35*	2	-0.13	-1.1
Cc1cccc(NC2=C(Cl)C(=O)OC2NC(=O)c2ccccc2)c1 (stereo not drawn)	-2	-3	2	x	-0.86	0.51
COc1cc(-c2nc(-c3ccc4c(c3)-c3ccccc3S4(=O)=O)c(-c3ccccc3)[nH]2)cc(OC)c1OC	-7	-5	-2	x	-0.13	-3*
Cc1cc(C)n(-c2nc3ccccc3nc2N2CCCCCC2)n1	4	5	39*	74*	-2.1	-1.2
COCCCNC(=O)C1CCCN(C(=O)Nc2ccc(OC)cc2)C1 (stereo not drawn)	-7	-2	-7	-19	-0.12	-0.34
O=C(O)CCc1nnc2n(Cc3ccc(F)cc3)c(=O)c3ccccc3n12	-13	44*	-4	-22	0.57	x
Cn1c(-c2ccc(C=O)s2)nc2c3ccccc3c3ccccc3c21	-7	-1	0	x	-5.5*	-3.6*
CCCOC(=O)CSc1nc(N)c(C#N)c(CC)c1C#N	-2	-1	7	-14	-0.0034	-0.88
CC(=O)N1N=C(c2ccccc2)CC1c1cn(C)c2ccccc12 (stereo not drawn)	x	x	x	x	x	-1.6
Fc1cccc(-c2cc3nc4c(c(N5CCN(c6cnccn6)CC5)n3n2)CCCC4)c1	x	x	x	-1	x	x
CCC(C)C(NC(=O)OC(C)(C)C)C(=O)NC(C(=O)N1CCCC1C(N)=O)C(C)CC (stereo not drawn)	0	-9	-6	-3	-0.46	0.08
C1=C(CCNCC2CCCCC2)CCCC1	13	-5	15	x	x	1.1
Cc1cccc(N2CCN(C(=O)COc3cc(=O)n(C)c4ccccc34)CC2)c1C	5	1	14	21	-2.2	-0.44
C=CCNC(=S)N/N=C/c1ccc(-c2cc(Cl)ccc2Cl)o1	1	-2	-4	x	0.85	-3.4*
CCOC(=O)N1CCN(S(=O)(=O)c2ccc(C)cc2)C1c1ccc(OC)cc1 (stereo not drawn)	-4	-9	26	21	x	-0.28
O=C(c1sc2ccccc2c1Cl)N1CCN(c2ccc(F)cc2)CC1	-21	7	45*	x	-3.8	-0.37
CCc1nnc(NC(=O)CSc2nc3c(cc2C#N)CCC3)s1	-5	-1	-5	-10	0.53	-0.99
CC(C)CCNc1nnnc2c1sc1nc(N3CCOCC3)c3c(c12)CC(C)(C)SC3	-6	5	17	x	-4.8*	-1.7
CC(NC(=O)Nc1cccc([N+](=O)[O-])c1)(C(F)(F)F)C(F)(F)F	35	2	12	x	-4.9*	0.22
c1ccc(Cn2nnc3c(N4CCCCCC4)ncnc32)cc1	4	5	14	54	-2.1	x
O=C(NC1CCCC1)c1sc(=S)n2c1[nH]c(=O)c1ccccc12	1	4	51*	100*	-2.9	-3.1*
COc1ccc(-n2c(Cc3cccn3C)nnc2SCC(=O)NCCc2ccccc2)cc1	-5	-3	0	15	-1.8	-0.2
COC(=O)c1ccc(C(=O)OC)c(NC(=O)COC(=O)CC2CC3CCC2C3)c1 (stereo not drawn)	-13	1	33*	x	-1.4	-0.49
Cc1cc(C)n(CC2CC(=O)N(c3ccc(Cl)c(Cl)c3)C2=O)n1 (stereo not drawn)	-3	-7	-2	2	0.84	-0.86
CC1(C)[N+]([O-])=C2C(=[N+]([O-])C1(C)C)c1ccccc1/C2=N\O	-2	-7	3	-7	-0.0051	0.29
COc1cccc(N2CCN(Cc3coc4c(Cl)cc(Cl)cc4c3=O)CC2)c1	x	x	x	2	x	x
Cn1c(SCCCC(=O)c2ccc(Br)cc2)nnc1-c1ccncc1	5	-5	-1	x	x	2.4
CNc1ccc(C(O)(C(F)(F)F)C(F)(F)F)cc1C(O)(C(F)(F)F)C(F)(F)F	1	-2	11	62*	-7.1*	-2.9
CCN(C(=O)CSc1ncn[nH]1)C1CCCCC1	4	-2	-3	x	-0.38	1.3
COc1ccc(-c2nc(N3CCCCCC3)sc2C(=O)c2ccccc2)cc1	-17	-7	16	x	-0.24	2.2
